# Measurements collected from several papers.
# Protocols differ between the studies behind these lines.
# Target: Tyrosine-protein kinase receptor UFO (AXL, Homo sapiens, UniProt P30530)
# Sequence (P30530 26-894, as in one of the studies): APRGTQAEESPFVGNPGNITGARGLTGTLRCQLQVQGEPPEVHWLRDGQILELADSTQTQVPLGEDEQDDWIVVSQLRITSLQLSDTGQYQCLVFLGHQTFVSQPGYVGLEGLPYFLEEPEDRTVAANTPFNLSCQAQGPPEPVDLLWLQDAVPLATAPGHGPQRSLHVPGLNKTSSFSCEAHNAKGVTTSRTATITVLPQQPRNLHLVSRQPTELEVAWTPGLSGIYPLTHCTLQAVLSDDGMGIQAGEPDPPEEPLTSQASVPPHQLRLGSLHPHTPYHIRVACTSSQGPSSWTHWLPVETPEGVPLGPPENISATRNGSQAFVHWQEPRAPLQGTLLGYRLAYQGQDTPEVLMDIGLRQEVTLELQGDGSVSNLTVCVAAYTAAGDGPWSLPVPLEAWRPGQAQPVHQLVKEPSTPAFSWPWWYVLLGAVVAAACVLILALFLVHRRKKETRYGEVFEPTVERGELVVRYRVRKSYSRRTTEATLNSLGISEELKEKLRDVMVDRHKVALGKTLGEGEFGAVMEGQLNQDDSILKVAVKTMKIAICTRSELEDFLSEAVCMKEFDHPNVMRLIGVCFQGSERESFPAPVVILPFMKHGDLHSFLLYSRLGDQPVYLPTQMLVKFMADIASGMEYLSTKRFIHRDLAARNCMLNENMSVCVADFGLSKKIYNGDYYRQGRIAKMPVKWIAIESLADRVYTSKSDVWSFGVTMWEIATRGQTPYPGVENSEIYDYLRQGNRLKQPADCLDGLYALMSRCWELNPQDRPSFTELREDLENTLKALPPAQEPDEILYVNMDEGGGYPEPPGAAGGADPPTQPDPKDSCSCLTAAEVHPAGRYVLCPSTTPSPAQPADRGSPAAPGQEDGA
SMILES,read-out,method,concentration,remaining binding
C[C@@H]1CCN(c2nccc(-c3cnn4ncccc34)n2)C1,binding,,1 µM,86%
N#Cc1ccccc1CSc1nnc2c(n1)[nH]c1ccccc12,binding,competition with immobilised ligand,10 µM,65%
CC(C)(C)c1ccc(-c2nc(CBr)nn2-c2cccc(O)c2)cc1,cell-free assay,competition with immobilised ligand,10 µM,84%
CC(=O)N1CCC(c2ccc(C(=O)NC3=NCCN3)cc2C(F)(F)F)CC1,cell-free assay,competition with immobilised ligand,1 µM,100%
COc1ncc2cc3ccccc3nc2c1C#N,cell-free assay,competition with immobilised ligand,5 µM,92%
C[C@@H]1CN(c2ccc3ncc(-c4ccc5[nH]nc(C6CC6)c5c4)n3n2)C[C@H](C)O1,binding,competition with immobilised ligand,50 nM,95%
CN(CCCC(F)(F)F)c1nccc(-c2cnn3ncccc23)n1,binding,,1 µM,75%
O=C(NCCCN1CCOCC1)c1ccc(Nc2ncc(Cl)c(-c3ccc(Cl)s3)n2)cc1,binding,competition with immobilised ligand,1 µM,76%
COc1ccnn2ncc(-c3ccnc(N(C)C)n3)c12,binding,,1 µM,100%
FC(F)(F)Oc1cccc(-c2cnc3ccc(-c4ccncc4)nn23)c1,cell-free assay,competition with immobilised ligand,5 µM,74%
CO[C@@H](C)c1c(Nc2ccc([C@@H](N(C)C(=O)C3CCS(=O)(=O)CC3)C(F)(F)F)cc2)cnc2cc(Cl)nn12,cell-free assay,competition with immobilised ligand,1 µM,77%
COc1cnc(Nc2cccc(S(N)(=O)=O)c2)nc1N1CCN(c2ccccc2)CC1,binding,competition with immobilised ligand,1 µM,68%
CNC(=O)c1ccc(Nc2ncc(C(F)(F)F)c(NCc3nccnc3N(C)S(C)(=O)=O)n2)cc1,cell-free assay,competition with immobilised ligand,0.1 µM,51%
O=C(c1ccc(Nc2ncc(Cl)c(-c3ccc(Cl)s3)n2)cc1)N1CCC(N2CCCC2)CC1,binding,competition with immobilised ligand,1 µM,28%
CN(c1nccc(-c2cnn3ncccc23)n1)C1CC1,binding,,1 µM,78%
CCCCN(CCCC)C(=O)CN1C[C@H](c2cc(OC)c3c(c2)OCO3)[C@@H](C(=O)O)[C@@H]1CC(C)(C)CCC,cell-free assay,competition with immobilised ligand,1 µM,100%
